Jurkat viability = cytotoxic compounds reducing Jurkat cell viability; inhibition, % at 4 µM; Jurkat E6.1 viability, ATP luminescence, 48 h; AID 463; 56,000 tested, 1.2% active;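 active means inhibition above the mean inhibition of all tested compounds plus 3 SD, cut at about 28% in these data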
H69AR inhibit = growth inhibitors of human H69AR lung tumor cells. H69AR lung tumor viability, ATP luminescence, 72 h; stronger effect = lower value. viability, % at 10 µM. 85,000 tested, 6% active;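 active means viability at or below 40%; inactive means viability above 40%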;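 further: multidrug resistant small cell line overexpressing MRP-1 efflux transporter; 100% = mean luminescence of untreated control wells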
Fibroblast inh = blocks proliferation of human lung fibroblasts; AID 719; LL 47 human lung fibroblast viability, ATP luminescence; stronger effect = lower value; viability, % at 10 µM; 85,000 tested, 1.1% active;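 active means viability at or below 50% in the single dose screen; inactive means viability above 50%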;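 further: compound exposure lasted 72 h before the ATP readout; 100% = median luminescence of untreated cell-only wells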
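Assay system: human lung fibroblast line LL 47, low passage. Input: 1,150 fibroblasts seeded per well. Times: overnight cell rest, 72 h compound treatment at 37 °C. Evaluation: % viability of median cell-only signal. Technique: luminescent ATP detection, CellTiter-Glo. Control set: cell-only wells, no compound.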
HUVEC inhibit = blocks proliferation of human endothelial cells; viability, % at 10 µM (by protocol); HUVEC proliferation, CellTiter-Glo luminescence, 72 h; stronger effect = lower value; 86,000 tested, 1.1% active;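 active means viability at or below 30%; inactive means viability above 30%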;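 further: 100% = median luminescence of DMSO-only cell control wells on each plate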
* marks the source's active call; other numbers are inactive results; / = no result given. This is a sample that favours compounds with a hit; in the whole collection about 6.4% have one here.

SMILES	Jurkat viability	H69AR inhibit	Fibroblast inh	HUVEC inhibit
COc1cc(C)c(Cl)cc1S(=O)(=O)NCc1ccco1	-6	92	108	94
CCOc1cc(CN2CCN(C(=O)c3ccco3)CC2)ccc1OC	0	86	99	94
COC(=O)c1ccccc1CCC(C)=O	0	24*	91	78
CC(=O)OCCCN1c2ccccc2Nc2nnc(-c3ccccc3)cc21	/	39*	88	67
CCOC(=O)c1c(C)oc2c1cc(O)c1ccccc12	0	62	101	91
CCc1nc(N2CCN(C(=O)c3ccco3)CC2)c2oc3ccccc3c2n1	16	22*	94	76
CCOC(=O)c1sc(NC(=O)CSc2nnnn2-c2ccccc2)nc1C	-4	72	99	82
O=S(=O)(C/C(=C/CO)S(=O)(=O)c1ccccc1)c1ccccc1	98*	/	/	/
Cc1ccccc1-n1ncc2c([N+](=O)[O-])cc([N+](=O)[O-])cc21	/	25*	65	6.3*
Cc1ccc2nc(NC(=O)CNS(=O)(=O)c3ccc(Br)s3)sc2c1	9	78	90	81
Cc1nc2c(-c3ccccc3)c(C)nn2c(C)c1CCC(=O)O	-5	74	106	93
O=c1c(Cl)c(NCCCO)cnn1-c1nc2ccccc2[nH]1	/	0.6*	26*	63
Nc1nc(CSc2nnnn2-c2ccccc2)nc(N2CCCc3ccccc32)n1	3	28*	96	70
O=C(NCC1CCCO1)C(c1ccc(F)cc1)N(Cc1ccc(F)cc1)C(=O)Cn1nnc(-c2cccs2)n1 (configuration not stated)	/	40*	94	88
Cc1cc(C)n(-c2ccc(C(=O)Nc3ccc(S(=O)(=O)NCc4ccco4)cc3)cc2)n1	65*	65	87	58
Cc1noc(C)c1S(=O)(=O)NCc1ccc2c(c1)OCO2	1	83	102	99
CCOC(=O)C1=CN(C)C=C(C(=O)OCC)C1c1ccsc1	-6	/	/	/
c1cc2c3c(cccc3c1)C(N1CCN(C3=Nc4cccc5cccc3c45)CC1)=N2	/	7.7*	91	85
CCOC(=O)CSC1=C(C#N)C(=O)NC(c2ccc(OC)cc2)S1 (configuration not stated)	/	2.2*	111	79
CCN(CC)CCNc1ncnc2c1sc1nc(N3CCOCC3)c3c(c12)CC(C)(C)SC3	/	2.6*	2.6*	7.2*
O=C(N1CCOCC1)N1CCN(C(=O)N2CCOCC2)CC1	/	94	101	92
CCOc1ccc(NC2=NCC(=O)N2Cc2cccs2)cc1	/	94	107	104
CCOc1cc2[nH]c(=S)n(CCCN3CCN(C)CC3)c(=O)c2cc1OCC	/	95	99	86
CC1CCN(S(=O)(=O)c2ccc3c(c2)oc(=O)n3CC(=O)N2CCc3ccccc3C2)CC1	/	18*	86	92
CCC(C)(C)n1nnnc1C(c1cc2cc(C)cc(C)c2[nH]c1=O)N1CCCC1 (configuration not stated)	2	/	/	/
SMILES	Jurkat viability	H69AR inhibit	Fibroblast inh	HUVEC inhibit
CCc1ccc2oc(-c3cc(N)cc(C)c3O)nc2c1	47*	23*	82	81
Cc1nn(Cc2ccccc2)c(C)c1NC(=O)CSc1nnc(-c2cc(Cl)ccc2O)n1C	17	50	88	101
Cc1ccc(NC(=O)c2c(O)c3ccccc3n(C)c2=O)nc1	/	13*	31*	126
CC(C)(C)CC(=O)Nc1ccc(Nc2ccccc2)cc1	/	74	96	87
CCOC(=O)C1=C(N)n2c(s/c(=C\c3ccco3)c2=O)=C(C(=O)OCC)C1c1ccco1 (configuration not stated)	61*	27*	29*	29*
Cc1ccccc1NC1=C(Cl)C(=O)OC1OC(=O)c1ccco1 (configuration not stated)	/	9.9*	101	76
O=C(NC1CCCC1)c1cccc(NC(=O)c2ccco2)c1	/	78	90	90
CCOC(=O)C(C(=O)Nc1ccccc1)C1CCCCC1 (configuration not stated)	0	91	83	85
O=C(NCc1ccc(F)cc1)c1cnc(-c2ccccn2)nc1C(F)(F)F	/	106	99	90
CS(=O)(=O)N(CC(=O)N1CCCCCC1)c1ccc(Br)cc1	3	93	96	114
Cc1ccc(-c2csc3ncn(CC(=O)N4CCOCC4)c(=O)c23)cc1	/	89	107	102
COc1ccccc1Nc1nnc(SCC(=O)c2cc(C)n(CC3CCCO3)c2C)s1 (configuration not stated)	/	38*	100	102
